Assay results reported in ChEMBL document CHEMBL4033780, “Lipidated Brartemicin Analogues Are Potent Th1-Stimulating Vaccine Adjuvants” (J Med Chem, 2018).
Calls of active or inactive are those of the source. No cut-off for these calls is given here.

Columns and labels:
Mus musculus [1] = species on record: Mus musculus; experiment: Adjuvant activity in immunized C57BL/6 mouse assessed as increase in OVA-specific IgG production in serum at 0.3 umol treated with ovalbumin for 7 days followed by stimulation with OVA for 7 days and restimulation with OVA measured 24 to 48 hrs post OVA challenge; assay type: functional
In short: (§1)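 Sera were taken on days 0, 7 and 14 from C57BL/6 mice sensitized s.c. with emulsion containing OVA 200 μg ± adjuvant 0.3 μmol and footpad-challenged with OVA on day 7. OVA-specific IgG, IgG1, IgG2b and IgG2c were measured by ELISA with HRP-coupled anti-mouse secondaries. EC50 was taken from absorbance at 450 nm plotted against log serum concentration.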

Mus musculus [2] = species on record: Mus musculus; experiment: Adjuvant activity in immunized C57BL/6 mouse assessed as increase in IL-17 production in spelnocytes at 0.3 umol treated with ovalbumin for 7 days followed by stimulation with OVA for 7 days and restimulation with OVA measured 24 to 48 hrs post OVA challenge; assay type: functional, cell-based
In short: (§2)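 C57BL/6 mice (8–12 wk) given s.c. oil-in-water emulsion (mineral oil/Tween-80/PBS 9:1:90) holding OVA 200 μg ± adjuvant 0.3 μmol; controls were OVA alone or no OVA. Footpad challenge with OVA 100 μg on day 7, spleens taken day 14. Splenocytes restimulated with OVA 10, 30 or 100 μg/mL. Cell number read at 450 nm after 3 h with a count reagent; IFN-γ and IL-17 measured by ELISA.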

[3] = molecular target: T1, C-type lectin domain family 4 member E (Mus musculus) (UniProt Q9R0Q8); experiment: Agonist activity at mincle in wild type C57BL/6 mouse GM-CSF derived BMDM assessed as increase in IL-6 release at 0.1 to 1 nmol after 24 hrs by sandwich ELISA
T1 sequence (whole entry): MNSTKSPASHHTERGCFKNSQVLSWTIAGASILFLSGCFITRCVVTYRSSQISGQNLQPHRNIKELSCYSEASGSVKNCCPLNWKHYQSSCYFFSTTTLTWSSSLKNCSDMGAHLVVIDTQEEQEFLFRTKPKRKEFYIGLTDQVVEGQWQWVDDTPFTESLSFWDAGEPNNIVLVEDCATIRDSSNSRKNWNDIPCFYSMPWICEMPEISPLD
In short: (§3)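 Wild-type or Mincle−/− C57BL/6 bone marrow was cultured 8 days with GM-CSF 50 ng/mL in complete RPMI. Macrophages were detached with Acutase and seeded on ligand-coated plates (0.1 or 1 nmol/well); LPS 100 ng/mL was used as comparator. Supernatant was taken at 24 h and TNF, IL-6, IL-1β and MIP-2 measured by sandwich ELISA. Representative of three experiments in triplicate (±SD).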

[4] = molecular target: T1, C-type lectin domain family 4 member E (Mus musculus); experiment: Agonist activity at mincle in wild type C57BL/6 mouse GM-CSF derived BMDM assessed as increase in IL-1beta release at 0.1 to 1 nmol after 24 hrs by sandwich ELISA; in short: as §3
[5] = molecular target: T1, C-type lectin domain family 4 member E (Mus musculus); experiment: Agonist activity at mincle in wild type C57BL/6 mouse GM-CSF derived BMDM assessed as increase in MIP2 release at 0.1 to 1 nmol after 24 hrs by sandwich ELISA; in short: as §3
[6] = molecular target: T1, C-type lectin domain family 4 member E (Mus musculus); experiment: Agonist activity at mincle in wild type C57BL/6 mouse GM-CSF derived BMDM assessed as increase in TNF release at 0.1 to 1 nmol after 24 hrs by sandwich ELISA; in short: as §3
Th17 = experiment: Immunostimulatory activity in OT-2 TCR transgenic mouse CD4+ Th17 cells co-cultured with C57BL/6 mouse BMDM assessed as increase in ovalbumin-specific IL-17 release at 0.1 nmol after 48 hrs by ELISA; assay type: functional, cell-based
In short: (§4)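 OT-II CD4+ T cells (1×10^5) were cocultured with GM-CSF bone-marrow cells (1×10^4) on wells coated with glycolipid 0.1 nmol/well or isopropanol only, with OVA323–339 peptide at 0, 0.1 or 1 μM. Supernatant was collected after 48 h and IFN-γ and IL-17 measured by ELISA. Representative of two experiments in triplicate (±SD).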

[7] = molecular target: T1, C-type lectin domain family 4 member E (Mus musculus); experiment: Binding affinity to recombinant mouse mincle extracellular domain fused with human IgG Fc expressed in HEK293T cells at 0.1 nmol by ELISA; assay type: cell-based; details: HEK-293T
[8] = molecular target: T2, C-type lectin domain family 4 member E (Homo sapiens) (UniProt Q9ULY5); experiment: Agonist activity at human mincle coupled with FcRgamma expressed in 2B4-NFAT-GFP reporter cells after 18 hrs by flow cytometric analysis; assay type: cell-based
T2 sequence (whole entry): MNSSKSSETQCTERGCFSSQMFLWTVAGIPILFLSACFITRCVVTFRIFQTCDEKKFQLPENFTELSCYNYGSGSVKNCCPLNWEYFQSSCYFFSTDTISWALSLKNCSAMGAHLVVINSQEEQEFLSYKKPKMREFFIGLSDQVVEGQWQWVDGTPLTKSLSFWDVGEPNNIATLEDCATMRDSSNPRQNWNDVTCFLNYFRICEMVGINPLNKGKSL
In short: (§5)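 2B4 NFAT-GFP reporter cells expressing mouse or human Mincle plus FcRγ were placed on plates coated with ligand at 0.01, 0.1 or 1 nmol/well; cells expressing FcRγ only served as negative control. Ligand was coated from isopropanol, 0.05 mM, and solvent evaporated. After 18 h, cells were harvested, stained with propidium iodide and GFP read by flow cytometry. Mean of three experiments in duplicate (±SEM).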

[9] = molecular target: T1, C-type lectin domain family 4 member E (Mus musculus); experiment: Agonist activity at mouse mincle coupled with FcRgamma expressed in 2B4-NFAT-GFP reporter cells after 18 hrs by flow cytometric analysis; assay type: cell-based; in short: as §5
BMDM [10] = experiment: Immunostimulatory activity in mincle-/- C57BL/6 mouse GM-CSF derived BMDM assessed as increase in IL-6 release at […] after 24 hrs by sandwich ELISA method; assay type: functional, cell-based; in short: as §3
BMDM [11] = experiment: Immunostimulatory activity in mincle-/- C57BL/6 mouse GM-CSF derived BMDM assessed as increase in IL-1beta release at […] after 24 hrs by sandwich ELISA method; assay type: functional, cell-based; in short: as §3
Th1 = experiment: Immunostimulatory activity in OT-2 TCR transgenic mouse CD4+ Th1 cells co-cultured with C57BL/6 mouse BMDM assessed as increase in IFNgamma release at 0.1 nmol after 48 hrs by ELISA; assay type: functional, cell-based; in short: as §4
Mus musculus [12] = species on record: Mus musculus; experiment: Adjuvant activity in immunized C57BL/6 mouse assessed as footpad swelling at 0.3 umol treated with ovalbumin for 7 days followed by stimulation with OVA for 7 days measured 24 to 48 hrs post OVA challenge; assay type: functional
[13] = Toxicity in Atlantic horseshoe crab blood limulus amebocyte lysate by chromogenic endotoxin test; details: limulus polyphemus
In short: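 Endotoxin was measured by chromogenic Limulus amebocyte lysate assay at a sensitivity of ≤0.1 EU/mL.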

Mus musculus [14] = species on record: Mus musculus; experiment: Adjuvant activity in immunized C57BL/6 mouse assessed as increase in OVA-specific IgG1 production in serum at 0.3 umol treated with ovalbumin for 7 days followed by stimulation with OVA for 7 days and restimulation with OVA measured 24 to 48 hrs post OVA challenge relative to control; assay type: functional; in short: as §1
Mus musculus [15] = species on record: Mus musculus; experiment: Adjuvant activity in immunized C57BL/6 mouse assessed as increase in OVA-specific IgG2c production in serum at 0.3 umol treated with ovalbumin for 7 days followed by stimulation with OVA for 7 days and restimulation with OVA measured 24 to 48 hrs post OVA challenge relative to control; assay type: functional
Mus musculus [16] = species on record: Mus musculus; experiment: Adjuvant activity in immunized C57BL/6 mouse assessed as increase in splenocyte number at 0.3 umol treated with ovalbumin for 7 days followed by stimulation with OVA for 7 days and restimulation with OVA measured 24 to 48 hrs post OVA challenge; assay type: functional; in short: as §2

Activity [3]: Active | Activity [4]: Active | Activity [5]: Active | Activity [6]: Active | Activity [7]: Active | Activity [8]: Dose-dependent effect | Activity [9]: Dose-dependent effect
Structure (SMILES): CCCCCCCCCCCCCCCCCCOc1ccc(C(=O)OC[C@H]2O[C@H](O[C@H]3O[C@H](COC(=O)c4ccc(OCCCCCCCCCCCCCCCCCC)cc4O)[C@@H](O)[C@H](O)[C@H]3O)[C@H](O)[C@@H](O)[C@@H]2O)c(O)c1
Activity (Mus musculus [1]): Active | Activity (Mus musculus [2]): inactive | Activity (Th17): Active | Activity (BMDM [10]): inactive | Activity (BMDM [11]): inactive | Activity (Th1): inactive | Activity (Mus musculus [12]): inactive | Activity [13]: <= 0.1 EU/ml | fold change (FC) (Mus musculus [14]): 2 | fold change (FC) (Mus musculus [15]): 3 | Activity (Mus musculus [16]): Active
